Data: ChEMBL document CHEMBL4308847, “Discovery, Structure-Activity Relationship, and Biological Characterization of a Novel Series of 6-((1 H-Pyrazolo[4,3- b]pyridin-3-yl)amino)-benzo[ d]isothiazole-3-carboxamides as Positive Allosteric Modulators of the Metabotropic Glutamate Receptor 4 (mGlu4)” (J Med Chem, 2018)
pEC50, pIC50: −log10 of the molar value.

Tests used:
[1] = Clearance in rat administered as iv cassette dose; format: ADME, organism-based; settings: in vivo
Method in brief: (§1)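 IV cassette in male Sprague-Dawley rats (~300 g, n = 1 per experiment), cannulated in carotid artery and jugular vein and acclimated about one week. Plasma clearance, Vss, t1/2 and MRT were derived.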

[2] = MRT in rat administered as iv cassette dose; format: ADME, organism-based; settings: in vivo; method in brief: as §1
[3] = target: Metabotropic glutamate receptor 4 (Rattus norvegicus, UniProt P31423); assay: Positive allosteric modulation of rat mGlu4 receptor expressed in HEK cells co-expressing GIRK1/2 assessed as increase in glutamate-induced thallium flux preincubated for 140 secs followed by glutamate addition and measured after 2.5 mins by FluoZin-2-AM dye based fluorescence assay; format: cell-based
Metabotropic glutamate receptor 4 (Rattus norvegicus, UniProt P31423), sequence (P31423 whole entry): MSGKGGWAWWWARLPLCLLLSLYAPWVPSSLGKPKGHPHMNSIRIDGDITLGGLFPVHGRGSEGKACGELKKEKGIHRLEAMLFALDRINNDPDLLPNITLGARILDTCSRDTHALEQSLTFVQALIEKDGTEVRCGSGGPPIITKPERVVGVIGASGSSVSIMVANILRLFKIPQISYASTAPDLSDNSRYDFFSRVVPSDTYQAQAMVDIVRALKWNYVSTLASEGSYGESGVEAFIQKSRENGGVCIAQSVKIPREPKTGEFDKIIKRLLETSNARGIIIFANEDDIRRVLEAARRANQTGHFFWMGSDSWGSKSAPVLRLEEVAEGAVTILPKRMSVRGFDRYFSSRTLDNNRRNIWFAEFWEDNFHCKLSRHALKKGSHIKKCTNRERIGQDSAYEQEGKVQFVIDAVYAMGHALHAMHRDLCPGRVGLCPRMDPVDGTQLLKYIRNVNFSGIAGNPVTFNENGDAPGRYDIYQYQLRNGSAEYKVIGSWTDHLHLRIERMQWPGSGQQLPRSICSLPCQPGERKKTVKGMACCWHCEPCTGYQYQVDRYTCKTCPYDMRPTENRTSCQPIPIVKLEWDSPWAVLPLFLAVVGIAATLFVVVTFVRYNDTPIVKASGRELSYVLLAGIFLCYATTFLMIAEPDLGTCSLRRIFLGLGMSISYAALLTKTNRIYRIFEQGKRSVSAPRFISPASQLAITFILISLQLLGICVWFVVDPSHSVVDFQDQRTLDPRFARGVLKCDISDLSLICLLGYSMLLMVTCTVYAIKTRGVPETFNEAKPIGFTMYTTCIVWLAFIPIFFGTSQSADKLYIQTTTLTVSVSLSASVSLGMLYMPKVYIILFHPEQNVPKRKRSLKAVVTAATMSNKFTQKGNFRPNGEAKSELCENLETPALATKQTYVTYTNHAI
Method in brief: (§2)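 HEK cells co-expressing rat mGlu4 and GIRK1/2 were loaded for 1 h at room temperature with FluoZin-2 AM (330 nM final) in HBSS/20 mM HEPES pH 7.4. Compound was incubated 140 s, then thallium buffer with or without agonist was added. Reading continued for 2.5 min at room temperature. Potency was fitted by four-parameter logistic.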

Cytochrome P450 1A2 = target: T1, Cytochrome P450 1A2 (Homo sapiens, UniProt P05177); assay: Inhibition of CYP1A2 in human liver microsomes using phenacetin as substrate preincubated for 15 mins followed by substrate addition and measured after 8 mins by LC-MS/MS analysis; format: ADME
T1 sequence (P05177 whole entry): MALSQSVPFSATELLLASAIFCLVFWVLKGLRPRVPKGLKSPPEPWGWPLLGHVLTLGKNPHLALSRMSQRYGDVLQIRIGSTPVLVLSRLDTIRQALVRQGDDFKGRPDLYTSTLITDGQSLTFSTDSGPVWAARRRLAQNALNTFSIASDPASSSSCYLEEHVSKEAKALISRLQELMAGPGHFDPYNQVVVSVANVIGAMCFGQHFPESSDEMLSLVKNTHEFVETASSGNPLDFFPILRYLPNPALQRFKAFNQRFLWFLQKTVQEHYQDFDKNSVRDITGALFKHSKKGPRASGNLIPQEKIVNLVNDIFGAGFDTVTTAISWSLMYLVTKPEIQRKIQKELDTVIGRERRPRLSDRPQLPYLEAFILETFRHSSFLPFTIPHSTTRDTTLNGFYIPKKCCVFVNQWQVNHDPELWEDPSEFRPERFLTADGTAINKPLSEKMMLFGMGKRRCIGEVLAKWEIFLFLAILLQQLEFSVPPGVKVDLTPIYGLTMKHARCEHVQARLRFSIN
Method in brief: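 IC50 for CYP1A2 inhibition determined in human liver microsomes using specific probe substrate-metabolite pairs.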

[4] = Intrinsic clearance in rat liver microsomes at 1 uM preincubated for 5 mins followed by NADPH addition measured up to 45 mins by LC-MS/MS analysis; format: ADME, Microsome; settings: read-out: CLH
Method in brief: (§3)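 Intrinsic and predicted hepatic clearance derived from liver microsome incubations.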

[5] = target: Metabotropic glutamate receptor 4 (Rattus norvegicus) (UniProt P31423); assay: Positive allosteric modulation of rat mGlu4 receptor expressed in HEK cells co-expressing GIRK1/2 assessed as increase in glutamate-induced thallium flux preincubated for 140 secs followed by glutamate addition and measured after 2.5 mins by FluoZin-2-AM dye based fluorescence assay relative to control; format: cell-based; method in brief: as §2
Metabotropic glutamate receptor 4 (Rattus norvegicus), sequence (P31423 whole entry): as the sequence (P31423 whole entry) above

[6] = target: T2, AhR (read out as CYP1A2 induction) (Homo sapiens, UniProt P35869); assay: Activation of AhR (unknown origin) assessed as CYP1A2 induction relative to control; format: ADME
T2 sequence (P35869 whole entry): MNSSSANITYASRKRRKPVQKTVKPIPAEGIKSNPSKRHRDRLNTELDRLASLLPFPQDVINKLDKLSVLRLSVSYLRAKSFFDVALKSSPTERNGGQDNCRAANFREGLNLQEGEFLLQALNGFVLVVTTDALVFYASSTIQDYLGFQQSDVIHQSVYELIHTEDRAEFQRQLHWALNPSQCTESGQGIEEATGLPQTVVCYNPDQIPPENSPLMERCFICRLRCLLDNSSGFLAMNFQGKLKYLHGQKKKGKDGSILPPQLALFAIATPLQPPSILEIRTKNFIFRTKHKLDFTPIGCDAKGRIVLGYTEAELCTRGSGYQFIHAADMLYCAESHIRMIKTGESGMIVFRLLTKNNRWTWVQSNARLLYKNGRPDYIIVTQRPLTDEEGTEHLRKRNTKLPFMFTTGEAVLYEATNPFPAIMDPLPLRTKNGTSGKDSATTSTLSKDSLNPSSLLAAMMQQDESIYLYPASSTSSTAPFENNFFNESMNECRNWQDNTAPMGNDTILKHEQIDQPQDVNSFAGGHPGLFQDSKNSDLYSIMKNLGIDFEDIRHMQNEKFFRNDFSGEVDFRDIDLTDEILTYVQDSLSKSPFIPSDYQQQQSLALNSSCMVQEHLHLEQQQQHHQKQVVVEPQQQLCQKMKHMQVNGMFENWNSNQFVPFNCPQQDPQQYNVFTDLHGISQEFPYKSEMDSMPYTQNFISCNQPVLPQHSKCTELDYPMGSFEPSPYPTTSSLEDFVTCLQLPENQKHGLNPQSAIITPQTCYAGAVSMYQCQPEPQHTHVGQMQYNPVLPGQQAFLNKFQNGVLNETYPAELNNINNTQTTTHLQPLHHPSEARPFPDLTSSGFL

[7] = Half life in rat administered as iv cassette dose; format: ADME, organism-based; settings: in vivo; method in brief: as §1
[8] = Fraction unbound in human plasma after 4 hrs by equilibrium dialysis method; format: ADME, cell-free
[9] = Volume of distribution at steady state in rat administered as iv cassette dose; format: ADME, organism-based; settings: in vivo, read-out: Vdss; method in brief: as §1
[10] = target: T3, Metabotropic glutamate receptor 4 (Homo sapiens, UniProt Q14833); assay: Positive allosteric modulation of human mGlu4 receptor expressed in CHO cells co-expressing Gqi5 assessed as increase in glutamate-induced calcium mobilization preincubated for 142 secs followed by EC20 glutamate addition and subsequent EC80 glutamate addition after 147 secs by Fluo-4-AM dye based fluorescence assay; format: functional, cell-based
T3 sequence (Q14833 whole entry): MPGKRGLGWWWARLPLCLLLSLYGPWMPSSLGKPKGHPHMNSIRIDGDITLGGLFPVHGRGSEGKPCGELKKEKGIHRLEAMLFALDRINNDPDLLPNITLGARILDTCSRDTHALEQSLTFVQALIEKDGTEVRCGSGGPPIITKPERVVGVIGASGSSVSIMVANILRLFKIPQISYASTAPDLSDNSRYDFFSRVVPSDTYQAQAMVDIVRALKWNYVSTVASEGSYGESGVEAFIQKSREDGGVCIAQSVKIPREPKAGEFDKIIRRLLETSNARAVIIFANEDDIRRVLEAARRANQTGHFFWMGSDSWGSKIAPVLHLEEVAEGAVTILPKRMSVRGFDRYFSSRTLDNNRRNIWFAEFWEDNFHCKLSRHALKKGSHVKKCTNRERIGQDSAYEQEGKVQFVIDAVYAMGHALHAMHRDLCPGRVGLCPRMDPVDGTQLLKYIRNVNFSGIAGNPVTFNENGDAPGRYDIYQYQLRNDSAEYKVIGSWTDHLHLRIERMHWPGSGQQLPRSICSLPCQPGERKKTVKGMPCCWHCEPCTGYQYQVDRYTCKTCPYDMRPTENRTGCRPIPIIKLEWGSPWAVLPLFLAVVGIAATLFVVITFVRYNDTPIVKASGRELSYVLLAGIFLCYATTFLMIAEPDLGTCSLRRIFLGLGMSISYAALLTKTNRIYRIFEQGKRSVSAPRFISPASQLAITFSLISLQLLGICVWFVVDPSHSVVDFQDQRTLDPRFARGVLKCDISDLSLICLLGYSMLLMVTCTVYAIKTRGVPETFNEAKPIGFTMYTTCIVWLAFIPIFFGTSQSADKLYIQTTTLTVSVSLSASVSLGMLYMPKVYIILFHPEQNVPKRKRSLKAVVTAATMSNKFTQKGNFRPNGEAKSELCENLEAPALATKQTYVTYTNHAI
Method in brief: (§4)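 CHO cells expressing human mGlu4 and Gqi5, plated at 30,000 cells/well and grown overnight at 37 °C, 5% CO2. Cells were loaded with 1 μM Fluo-4 AM for 45 min at 37 °C in HBSS/20 mM HEPES/2.5 mM probenecid. Compounds were run as 10-point, 1:3 dilution series. After 142 s, EC20 glutamate was added; 147 s later, EC80 glutamate. Fluorescence was normalized to the maximal glutamate response. EC50 and %Glu Max were fitted by four-parameter logistic, with maximum normalized to PHCCC.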

[11] = target: T3, Metabotropic glutamate receptor 4; assay: Positive allosteric modulation of human mGlu4 receptor expressed in CHO cells co-expressing Gqi5 assessed as increase in glutamate-induced calcium mobilization preincubated for 142 secs followed by EC20 glutamate addition and measured after 147 secs by Fluo-4-AM dye based fluorescence assay relative to control; format: functional, cell-based; method in brief: as §4
[12] = Fraction unbound in rat plasma after 4 hrs by equilibrium dialysis method; format: ADME, cell-free
[13] = Intrinsic clearance in human liver microsomes at 1 uM preincubated for 5 mins followed by NADPH addition measured up to 45 mins by LC-MS/MS analysis; format: ADME, Microsome; settings: read-out: CLH; method in brief: as §3
[14] = Brain to plasma partition coefficient, Kp of the compound in rat administered as iv cassette dose; format: ADME, organism-based; settings: brain, BLD = below limit of detection
Method in brief: (§5)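 Cassette dosing in male Sprague-Dawley rats (~300 g, n = 1 per experiment), with carotid artery and jugular vein catheters. Animals acclimated about one week with food and water ad libitum. Plasma (ng/mL) and brain (ng/g) levels were measured and Kp calculated.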

[15] = Plasma concentration in rat administered as iv cassette dose; format: ADME, organism-based; settings: in vivo; method in brief: as §5
[16] = Drug uptake in rat brain administered as iv cassette dose; format: ADME, organism-based; settings: in vivo, BLD = below limit of detection; method in brief: as §5

SMILES	clearance [1] [mL/min/kg]	MRT [2] [min]	pEC50 [3]	pIC50 (Cytochrome P450 1A2)	CLint scaled at 1 µM [4] [mL/min/kg]	%max [5] [%]	Emax [6] [%]	half-life [7] [min]	fraction unbound at 4 h [8]	Vd [9] [L/kg]	pEC50 [10]	%max [11] [%]	fraction unbound at 4 h [12]	CLint scaled at 1 µM [13] [mL/min/kg]	Kp [14]	Cp [15] [ng/mL]	Drug uptake [16]
Cc1noc2ccc(Nc3n[nH]c4cc(F)cnc34)cc12	64.6	31.6	6.91	> 7.00	33.4	111	> 50	54.8	0.054	2	5.80	80.6	0.076	24.2			
c1cnc2c(Nc3ccc4c(C5CCCC5)noc4c3)n[nH]c2c1	62.1		6.17	5.92	398	97.9		100	0.01		6.14	87.6	0.007	30.7			
Cc1noc2ccc(Nc3n[nH]c4nccnc34)cc12	24.3	37.2	7.19	6.70	3	127	> 50	28.6	0.066	0.9	6.86	85.4	0.064	114			
CN(C(=O)c1nsc2cc(Nc3n[nH]c4cccnc34)ccc12)C1CC(F)(F)C1					2940				0.006		7.17	76.7	< 0.001	298	Bld	511	Bld
Cc1noc2ccc(Nc3n[nH]c4ncccc34)cc12	38	60.6	6.68	6.15	30.1	108	> 50	107	0.066	2.5	6.64	81.9	0.079	81.4			
CC(F)(F)c1noc2cc(Nc3n[nH]c4cccnc34)ccc12	27.8		5.80	6.30	11	83.8		90.8	0.003		6.17	58.8	0.017	24.6			
Cc1noc2c(F)cc(Nc3n[nH]c4cccnc34)cc12	81.1	38.4	7.28	> 7.00	66.4	114	> 50	31.2	0.029	3.1	6.56	77.7	0.05	31.1			
Cc1noc2c(F)cc(Nc3n[nH]c4ncccc34)cc12	30.5	38	6.77	> 7.00	110	114	> 50	34.7	0.028	1.2	6.91	74.7	0.033	50.2			
CC(C)(C)Cc1nsc2cc(Nc3n[nH]c4nccnc34)cnc12			6.80	< 4.52	189	112			0.013		6.98	54	0.011	40.2			
CC(C)(C)Cc1noc2cc(Nc3n[nH]c4cccnc34)ccc12	43.2		6.27	5.96	86.9	84.8		79.9	0.016		5.89	68.9	0.022	7.3			
